System: MS2 coat protein
Test: apparent Kd, MS2 coat protein; higher = weaker binding; RNA-MaP array; FMN 200 µM where present
Outline: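 SNAP-549-labelled MS2 coat protein, doubled from 0.7 or 1.5 nM to 3 µM, was titrated over designs transcribed by stalled E. coli RNA polymerase on Illumina sequencing-chip clusters. Titrations were run without and then with constant ligand in 100 mM Tris-HCl pH 7.5, 80 mM KCl, 4 mM MgCl2, BSA, DTT, yeast tRNA and Tween-20. The apparent Kd is the median of filtered per-cluster fits to green signal normalised to red-channel RNA signal and control-cluster median Fmax.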

[1] = designed as: ON switch for flavin mononucleotide, no ligand
[2] = ligand present: flavin mononucleotide, designed as: ON switch for flavin mononucleotide
[3] = designed as: OFF switch for flavin mononucleotide, no ligand
[4] = ligand present: flavin mononucleotide, designed as: OFF switch for flavin mononucleotide

## UUGAUUAUACAAGGAUAUCAAUUGUAUACAAGUCUUACAUGAGGAUCACCCAUGUUAAAUUUUUUUGAGAAGGUGUAUUGUCAG
[1]
  apparent Kd: 40.2 nM
[2]
  apparent Kd: 24 nM

## UUGAUUAUACAAGGAUAUCAAUUGUAUACAAGUCUUACAUGAGGAUCACCCAUGUUAAAUUUUUUUGAGAAGGUGUGUUGUCAG
[1]
  apparent Kd: 33.9 nM
[2]
  apparent Kd: 28.5 nM

## UUGGACGUCGUAGAAUAUGUAGGAUAUUCCUACAUGAGGAUCACCCAUGUUGACAUGGAAGAAGGACAGAAGGACGAUGUCCAU
[1]
  apparent Kd: 188 nM
[2]
  apparent Kd: 7.02 nM

## UUGGACGUCGUAGGAUAUGAAGGAUAUUCCUACAUGAGGAUCACCCAUGUUGACAUGGAAGAAGGACAGAAGGACGAUGUCCAU
[1]
  apparent Kd: 11.3 nM
[2]
  apparent Kd: 5.16 nM

## UUGGACGUCGUAGGAUAUGUAGGAUAUUCCUACAUGAGGAUCACCCAUGUUGACAUAGAAGAAGGACAGAAGGACGAUGUCCAU
[1]
  apparent Kd: 88.3 nM
[2]
  apparent Kd: 4.86 nM

## UUGGACGUCGUAGGAUAUGUAGGAUAUUCCUACAUGAGGAUCACCCAUGUUGACAUGGAAGAAGGACGGAAGGACGAUGUCCAU
[1]
  apparent Kd: 899 nM
[2]
  apparent Kd: 18.9 nM

## UUGGACGUCGUAGGAUAUGUAGGAUAUUCCUACAUGAGGAUCACCCAUGUUGACAUGGAUGAAGGACAGAAGGACGAUGUCCAU
[1]
  apparent Kd: 276 nM
[2]
  apparent Kd: 357 nM

## UUGGACGUCGUAGGAUAUGUAGGAUAUUCCUACAUGAGGAUCACCCAUGUUGACAUGUAAGAAGGACAGAAGGACGAUGUCCAU
[1]
  apparent Kd: 208 nM
[2]
  apparent Kd: 12.2 nM

## UUGGACGUCGUAGGAUAUGUAGGAUAUUCCUACAUGAGGAUCACCCAUGUUGAGAUGGAAGAAGGACAGAAGGACGAUGUCCAU
[1]
  apparent Kd: 25.3 nM
[2]
  apparent Kd: 4.05 nM

## UUGGACGUCGUAGGAUAUGUAGGAUCUUCCUACAUGAGGAUCACCCAUGUUGACAUGGAAGAAGGACAGAAGGACGAUGUCCAU
[1]
  apparent Kd: 6.88 nM
[2]
  apparent Kd: 4.77 nM

## UUGGACGUCGUAGGAUAUGUAUGAUAUUCCUACAUGAGGAUCACCCAUGUUGACAUGGAAGAAGGACAGAAGGACGAUGUCCAU
[1]
  apparent Kd: 5.8 nM
[2]
  apparent Kd: 4.56 nM

## UUGGCACAUGAGGAUCACCCAUGUUAGGAUAUUGUGGUAGAAACAGCUGGGAAACGCACGAGAAGGGACACACG
[3]
  apparent Kd: 37.1 nM
[4]
  apparent Kd: 55.5 nM

## UUGGCAUCGUAGAAGGGUGACAUGAGGAUCACCCAUGUGAUGAUAUUUCUCGAGAUAUGUUGUCCAUAGGAUAUACGAGCGAAC
[1]
  apparent Kd: 80.9 nM
[2]
  apparent Kd: 18.4 nM

## UUGGCGACGUAGAAGGGUGACAUGAGGAUCACCCAUGUGCCGAUAUUUCUCGAAAUAUGUCGGCCACAGGAUAUACGUGCCAUC
[1]
  apparent Kd: 38.2 nM
[2]
  apparent Kd: 91.8 nM

## UUGGCGCGAUCCUGGGUCUCACAUGAGGAUCACCCAUGUAGAGAGGAUAUGCAUAGGGCCCAAUGGCAGAAGGCUCUACAUGAG
[3]
  apparent Kd: 91.4 nM
[4]
  apparent Kd: 57.2 nM

## UUGGUAUUCGUAGGAUAUCCGUCGCCACCGUGUGGAGAAGGACGAACAUGAGGAUCACCCAUGUAUCAUGGUGUGGGCGUUGUC
[3]
  apparent Kd: 92.5 nM
[4]
  apparent Kd: 90.1 nM

## UUGGUGUACGUAGGAUAUGUAGGAUAUUCCUACAUGAGGAUCACCCAUGUAUGCAUGGAAGAAGGACAGAAGGACGUGCACCAU
[1]
  apparent Kd: 203 nM
[2]
  apparent Kd: 14 nM

## UUGUAACGAUUAGGAUAUUAUUAAUAGAACUUUAUGAUAUACAUGAGGAUCACCCAUGUUACUUUUAAGAAGGAAUCGUAUUAU
[3]
  apparent Kd: 24.4 nM
[4]
  apparent Kd: 18.3 nM

## UUGUACAUAGGAUAUAGUUGUUUGUACAUGAGGAUCACCCAUGUUAUGUAUCUUUUGCUUCUAGAAGGAUGUUCUU
[3]
  apparent Kd: 38.7 nM
[4]
  apparent Kd: 27.7 nM

## UUGUGGGAGCAGGAUAUCUUAGUUUGGUUGUGUGGAGAAGGGCUGACAUGAGGAUCACCCAUGUGGUCCUAGAU
[3]
  apparent Kd: 24.1 nM
[4]
  apparent Kd: 29.5 nM

## UUGUUAUAUGUAGGAUAUGCAUAUUAUUAUUAUGCAGAAGGACAUGAGGAUCACCCAUGUAUAUUGUUGUUAUAUAUUAUAUAU
[3]
  apparent Kd: 24 nM
[4]
  apparent Kd: 28.4 nM

## UUGUUAUAUGUAGGAUAUGCGUAUUAUUAUUAGGCAGAAGGACAUGAGGAUCACCCAUGUAUGUUGUUGUUAUAUAUUAUAUAU
[3]
  apparent Kd: 28.4 nM
[4]
  apparent Kd: 29.6 nM

## UUGUUAUAUGUAGGAUAUGCGUAUUAUUGUUAUGCAGAAGGACAUGAGGAUCACCCAUGUAUAUUAUUGUUAUAUAUUAUAUAU
[3]
  apparent Kd: 25.7 nM
[4]
  apparent Kd: 66.5 nM

## UUGUUCUGAGGAUAUACAUGAGGAUCACCCAUGUGUUUCAGCUAGGAGACUAGCGAAAGUAGAAGGCUGUUCUC
[3]
  apparent Kd: 16.7 nM
[4]
  apparent Kd: 17.9 nM

## UUGUUCUGAGGAUAUACAUGAGGAUCACCCAUGUGUUUCUGCUUGGUGUCUUGCGAAUGUAGAAGGCUGUUCUC
[3]
  apparent Kd: 37.5 nM
[4]
  apparent Kd: 40.2 nM

## UUGUUGUGUGUAGGAUAUGCAUAUUAUUAUUAUGCAGAAGGACAUGAGGAUCACCCAUGUAUAUUAUUAUUAUAUAUUAUAUAU
[3]
  apparent Kd: 31.1 nM
[4]
  apparent Kd: 36.6 nM

## UUGUUUGUAGUGAGGAUAUCGUUGAGGAAGAGGAUCGAGAAGGCACAUGAGGAUCACCCAUGUUAGAUGUGGUU
[3]
  apparent Kd: 170 nM
[4]
  apparent Kd: 198 nM

## UUUAAGUCAGGAUAUCGUUAAUUUAAUUAAUUAUUUUAAUUCGAGAAGGGACAUGAGGAUCACCCAUGUAAUUU
[3]
  apparent Kd: 36.8 nM
[4]
  apparent Kd: 60.2 nM

## UUUAAUAUUAUAGGAUAUGGAUACGAUACGUAUCCAGAAGGGUGAUUAAACUAUAAUCUAUACAUGAGGAUCACCCAUGUUUAU
[1]
  apparent Kd: 212 nM
[2]
  apparent Kd: 44.7 nM

## UUUACAUGAGGAUCACCCAUGUAUAGAACGGUUAAUUAAAGUGAGGAUAUACAUAAUUUUAAAUUGUAGAAGGCACUGGGUACA
[1]
  apparent Kd: 14.4 nM
[2]
  apparent Kd: 19.9 nM

## UUUACAUGAGGAUCACCCAUGUAUAGAACGGUUCAUUAAAGUGAGGAUAUACAUAAUUUUAAAUUGUAGAAGGCACUGGGUACA
[1]
  apparent Kd: 17.7 nM
[2]
  apparent Kd: 19.1 nM

## UUUACAUGAGGAUCACCCAUGUCUGUCACCCAUGUGUGCAAUCAGGAUAUGAUCUCAAGAAUGAAUUAGAAGGGAUAACAUGAG
[1]
  apparent Kd: 182 nM
[2]
  apparent Kd: 194 nM

## UUUACAUGAGGAUCACCCAUGUCUUGCAAGAUGAGUUCUGGUGAGGAUAUACAUGAUAAAGAACUGUAGAAGGCACUGGGUACA
[1]
  apparent Kd: 305 nM
[2]
  apparent Kd: 362 nM

## UUUAGUAUCUAGGAUAUCUAGUACAUAGUAUCUAGAGAAGGAGAUACAUGAGGAUCACCCAUGUUCUGUGAUCU
[3]
  apparent Kd: 210 nM
[4]
  apparent Kd: 36.4 nM

## UUUAGUUGCGGGCAGGAUAUGUAUUAAAAUACAUGAGGAUCACCCAUGUGCGGGUAUAACACCCGACAGAAGGGCCAAUCGCGAC
[1]
  apparent Kd: 322 nM
[2]
  apparent Kd: 33.3 nM

## UUUAUAAAUUAGAAGGCGAGAUAAAUUACAAUAGACAUGAGGAUCACCCAUGUGUACCCAUGUUUUGAGGAUAUAGUCAUAUAU
[1]
  apparent Kd: 1140 nM
[2]
  apparent Kd: 624 nM

## UUUAUAAAUUAGAAGGCGUGAUAAAAUACAAUAGACAUGAGGAUCACCCAUGUGUACCCAUGUUAUGAGGAUAUAGUCAUAUAU
[1]
  apparent Kd: 279 nM
[2]
  apparent Kd: 233 nM

## UUUAUACAUGAGGAUCACCCAUGUGAGGAUAUGCUUUAUUAUUAUUAUUAUUAUUAUUGCAGAAGGUACGUUAU
[3]
  apparent Kd: 35.7 nM
[4]
  apparent Kd: 36.1 nM

## UUUAUGGGACAGAAGGGCAUUUACAUGAGGAUCACCCAUGUUCAUCAUUGCAGGAUAUGUAUUACAUGAGGAUCACCUAUGUAC
[1]
  apparent Kd: 74.9 nM
[2]
  apparent Kd: 24.4 nM

## UUUAUGUAAGGAUAUGCGGGCGGGCGCGUUUGUGUUUGUUUGUAGAAGGUACAUGAGGAUCACCCAUGUAGUGG
[3]
  apparent Kd: 133 nM
[4]
  apparent Kd: 169 nM

## UUUAUGUAAGGAUAUGCGGGCGGGCGUGAAAAUGUUUGUUUGUAGAAGGUACAUGAGGAUCACCCAUGUAGUGG
[3]
  apparent Kd: 145 nM
[4]
  apparent Kd: 201 nM

Source: the EternaBench riboswitch data
